From ChEMBL document CHEMBL1128471, “Reversible inhibitors of the gastric (H+/K+)-ATPase. 4. Identification of an inhibitor with an intermediate duration of action” (J Med Chem, 1995)

Experiments:
[1] = target: T1, Potassium-transporting ATPase (Rattus norvegicus) (UniProt P09626+P18598); assay: Inhibition of pentagastrin-stimulated gastric acid secretion in the anesthetized rat after iv administration; type: functional, organism-based; details: Stomach
Summary of the method: (§1)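 Anesthetized, lumen-perfused rats were given pentagastrin to stimulate gastric acid secretion, and compounds were given iv. The value is an ED50 (µmol/kg iv) with 95% confidence limits, or percent inhibition ± SEM at a single 10 µmol/kg iv dose.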

[2] = target: Potassium-transporting ATPase (Sus scrofa, UniProt P19156); assay: Inhibition of K+ -stimulated gastric ATPase activity was measured using lyophilized gastric vesicles at pH 7; type: tissue-based, Stomach
Potassium-transporting ATPase, sequence (P18434 whole entry): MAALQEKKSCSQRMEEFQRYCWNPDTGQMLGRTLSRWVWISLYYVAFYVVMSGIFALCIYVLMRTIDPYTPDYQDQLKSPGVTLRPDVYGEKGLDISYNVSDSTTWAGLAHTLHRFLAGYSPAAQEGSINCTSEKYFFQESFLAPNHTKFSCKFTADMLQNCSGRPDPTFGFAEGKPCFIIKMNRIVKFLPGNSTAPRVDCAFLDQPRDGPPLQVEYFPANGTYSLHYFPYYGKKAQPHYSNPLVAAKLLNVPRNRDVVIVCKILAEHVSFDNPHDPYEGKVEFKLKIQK
Potassium-transporting ATPase, sequence (P19156 whole entry): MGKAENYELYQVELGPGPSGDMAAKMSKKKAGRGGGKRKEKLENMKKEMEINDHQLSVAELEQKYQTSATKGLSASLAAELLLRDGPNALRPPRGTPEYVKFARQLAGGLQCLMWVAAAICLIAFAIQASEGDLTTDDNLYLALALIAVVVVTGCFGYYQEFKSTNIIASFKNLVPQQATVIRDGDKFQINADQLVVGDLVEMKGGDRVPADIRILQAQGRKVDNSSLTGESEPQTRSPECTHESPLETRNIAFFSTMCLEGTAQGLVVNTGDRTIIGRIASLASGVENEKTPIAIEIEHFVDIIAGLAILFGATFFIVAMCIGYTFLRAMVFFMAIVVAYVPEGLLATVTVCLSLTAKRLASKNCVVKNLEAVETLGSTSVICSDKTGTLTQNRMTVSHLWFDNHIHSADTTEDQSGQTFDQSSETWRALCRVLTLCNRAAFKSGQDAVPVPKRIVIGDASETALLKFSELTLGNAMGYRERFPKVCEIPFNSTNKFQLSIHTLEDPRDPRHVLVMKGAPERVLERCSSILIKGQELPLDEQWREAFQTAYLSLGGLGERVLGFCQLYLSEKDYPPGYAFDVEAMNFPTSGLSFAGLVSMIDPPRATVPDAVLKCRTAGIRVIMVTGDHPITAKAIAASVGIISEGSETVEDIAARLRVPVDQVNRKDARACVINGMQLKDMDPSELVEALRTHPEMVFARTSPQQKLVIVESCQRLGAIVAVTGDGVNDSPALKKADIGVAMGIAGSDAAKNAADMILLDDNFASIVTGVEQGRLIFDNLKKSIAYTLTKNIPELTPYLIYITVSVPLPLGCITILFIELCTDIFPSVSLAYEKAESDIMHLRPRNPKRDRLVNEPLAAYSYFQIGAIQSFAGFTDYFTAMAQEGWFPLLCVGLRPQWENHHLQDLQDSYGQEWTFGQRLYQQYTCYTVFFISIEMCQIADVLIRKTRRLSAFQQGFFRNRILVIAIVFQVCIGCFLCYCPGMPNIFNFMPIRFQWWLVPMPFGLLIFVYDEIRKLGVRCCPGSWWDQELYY
Summary of the method: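 K+-stimulated ATPase activity was measured in lyophilized (permeabilized) gastric vesicles at pH 7. The value is an IC50, or percent inhibition at the stated concentration where no IC50 could be determined.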

Canis familiaris [3] = assay: Mean percent peak inhibition of histamine-stimulated gastric acid secretion in the heidenhain pouch dog following a single dose of 4 umol/kg through oral administration.; type: functional; details: Canis lupus familiaris, Stomach
Canis familiaris [4] = assay: Mean percent peak inhibition of histamine-stimulated gastric acid secretion in the heidenhain pouch dog following a single dose of 1 umol/kg through iv administration.; type: functional; details: Canis lupus familiaris, Stomach
[5] = target: T1, Potassium-transporting ATPase (Rattus norvegicus); assay: Inhibition of pentagastrin-stimulated gastric acid secretion at a single dose of 10 umol/kg.; type: functional; details: Stomach; summary of the method: as §1

Row | Compound | ED50 [1] [µmol/kg] | IC50 [2] [nM] | inhibition in vivo at 4 µmol/kg (Canis familiaris [3]) [%] | inhibition in vivo at 1 µmol/kg (Canis familiaris [4]) [%] | inhibition [5] [%]
1 | CCCC(=O)c1cnc2c(OC)cccc2c1Nc1ccccc1C | 2.6 | 1700 | 83 | 67 | 
2 | CCCC(=O)c1cnc2c(OC)cccc2c1Nc1ccccc1CC | 2.35 | 890 | 85 | 77 | 
3 | CCCC(=O)c1cnc2c(/C=C/CO)cccc2c1Nc1ccccc1C |  | 2300 |  | 17 | 68
4 | CCCC(=O)c1cnc2c(OCCO)cccc2c1Nc1ccccc1C | 2.4 |  | 96 | 64 | 
5 | CCCC(=O)c1cnc2c(OCCO)cccc2c1Nc1ccc(F)cc1C | 2.92 |  | 80 | 44 | 
6 | Cc1cc(O)ccc1Nc1c(C(=O)C(C)C)cnc2c(CO)cccc12 | 1.72 | 36 |  | 47 | 
7 | CCC(=O)c1cnc2c(CO)cccc2c1Nc1ccc(O)cc1C |  | 180 | 24 | 59 | 90
8 | CCC(=O)c1cnc2c(OCCO)cccc2c1Nc1ccc(F)cc1C | 2.85 | 2000 | 72 | 58 | 
9 | CCCC(=O)c1cnc2c(OC)cccc2c1Nc1ccc(OC(=O)CC)cc1C |  | 19000 | 45 |  | 
10 | CCCC(=O)c1cnc2c(F)cccc2c1Nc1ccc(O)cc1C | 4.66 | 710 | 17 | 31 | 
11 | CCCC(=O)c1cnc2c(OCCCN(C)C)cccc2c1Nc1ccccc1C |  | 390 |  | 14 | 43
12 | CCC(=O)c1cnc2c(Oc3ccccn3)cccc2c1Nc1c(C)cccc1C |  | 4700 |  | 81 | 77
13 | CCCC(=O)c1cnc2c(OCCOC)cccc2c1Nc1ccccc1C | 2.75 |  | 81 | 51 | 
14 | CCCC(=O)c1cnc2c(C)cccc2c1Nc1ccccc1OC | 3.98 | 2200 |  |  | 
15 | CCCC(=O)c1cnc2c(OCCCNC(C)=O)cccc2c1Nc1c(C)cccc1C |  | 1800 | 40 | 86 | 75
16 | CCCC(=O)c1cnc2c(C=O)cccc2c1Nc1ccccc1C |  | 1200 |  | 51 | 64
17 | CCCC(=O)c1cnc2c(CO)cccc2c1Nc1ccccc1C | 1.72 |  | 56 | 39 | 
18 | CCCC(=O)c1cnc2c(CO)cccc2c1Nc1ccc(O)cc1C | 2.09 |  | 29 | 64 | 
19 | CCC(=O)c1cnc2c(CO)cccc2c1Nc1ccccc1C |  | 380 | 35 | 83 | 74

Row | Compound | ED50 [1] [µmol/kg] | IC50 [2] [nM] | inhibition in vivo at 4 µmol/kg (Canis familiaris [3]) [%] | inhibition in vivo at 1 µmol/kg (Canis familiaris [4]) [%] | inhibition [5] [%]
20 | CCCC(=O)c1cnc2c(CCCO)cccc2c1Nc1ccccc1C |  | 2600 | 48 |  | 63
21 | CCCC(=O)c1cnc2c(C3COCO3)cccc2c1Nc1ccccc1C (centres undefined) |  | 36000 |  |  | 31
22 | CCCC(=O)c1cnc2c(C(C)O)cccc2c1Nc1ccc(O)cc1C (centres undefined) | 2.74 | 61 |  | 30 | 
23 | CCCC(=O)c1cnc2c(OCCOCCO)cccc2c1Nc1ccccc1C | 1.89 |  |  | 52 | 
24 | CCCC(=O)c1cnc2c(C)cccc2c1Nc1ccccc1CC | 3.05 | 2900 |  | 66 | 
25 | CCCC(=O)c1cnc2c(OCCCC(=O)NC(C)(C)CO)cccc2c1Nc1c(C)cccc1C |  | 2800 |  |  | 61
26 | Cc1ccccc1Nc1c(C(=O)C(C)C)cnc2c(CO)cccc12 | 1.86 |  |  |  | 
27 | CCCC(=O)c1cnc2c(OCCCN(C)Cc3ccccc3)cccc2c1Nc1ccccc1C |  | 650 |  |  | 39
28 | CCCC(=O)c1cnc2c(CC(=O)OC)cccc2c1Nc1ccccc1C |  | 5400 |  |  | 43
29 | CCCC(=O)c1cnc2c(OC)cccc2c1Nc1ccccc1OCC | 4.9 | 2000 |  |  | 
30 | CCCC(=O)c1cnc2c(OC)cccc2c1Nc1cc(C)cc(C)c1 |  | 11300 |  |  | 39
31 | CCCC(=O)c1cnc2c(C(=O)OC)cccc2c1Nc1ccccc1C | 13.4 | 580 |  |  | 
32 | CCCC(=O)c1cnc2c(OC)cccc2c1Nc1ccccc1O |  | 1300 |  |  | 41
33 | CCCC(=O)c1cnc2c(OCCOCCOCCO)cccc2c1Nc1ccc(F)cc1C |  | 3600 |  |  | 51
34 | CCCC(=O)c1cnc2c(OCCOCCOCCO)cccc2c1Nc1ccccc1C |  |  | 78 | 20 | 
35 | CCCC(=O)c1cnc2c(OC)cc(O)cc2c1Nc1ccc(F)cc1C |  | 2100 |  |  | 54
36 | CCCC(=O)c1cnc2c(OC)cccc2c1Nc1ccc(OC)cc1C | 7.61 | 1270 |  | 71 | 
37 | CCCC(=O)c1cnc2c(OC)cccc2c1Nc1cccc(CO)c1C |  | 6000 |  |  | 44
38 | CCCC(=O)c1cnc2c(OC)cccc2c1Nc1cccc(C)c1C |  | 1400 | 67 | 77 | 60

Row | Compound | ED50 [1] [µmol/kg] | IC50 [2] [nM] | inhibition in vivo at 4 µmol/kg (Canis familiaris [3]) [%] | inhibition in vivo at 1 µmol/kg (Canis familiaris [4]) [%] | inhibition [5] [%]
39 | CCCC(=O)c1cnc2c(C(N)=O)cccc2c1Nc1ccccc1C |  | 1900 |  |  | 39
40 | CCCC(=O)c1cnc2c(NCCCN3CCOCC3)cccc2c1Nc1ccccc1C |  | 2400 |  |  | 47
41 | CCCC(=O)c1cnc2c(C)cccc2c1Nc1c(C)cccc1C | 2.88 | 3100 |  | 45 | 
42 | C=CC(O)c1cccc2c(Nc3ccccc3C)c(C(=O)CCC)cnc12 (centres undefined) |  | 660 |  |  | 49
43 | CCCC(=O)c1cnc2c(OC)cccc2c1Nc1c(C)cc(C)cc1C | 10.8 | 3100 |  |  | 
44 | CCCC(=O)c1cnc2c(OC)cccc2c1Nc1c(C)cc(O)c(O)c1C |  | 2800 |  |  | 50
45 | CCCC(=O)c1cnc2c(C)cccc2c1Nc1ccc(OC)cc1OC | 3.9 | 2400 |  | 41 | 
46 | CCCC(=O)c1cnc2c(C)cccc2c1Nc1ccccc1C | 3.12 | 3000 |  | 38 | 
47 | Cc1cc(F)ccc1Nc1c(C(=O)C(C)C)cnc2c(O)cccc12 |  | 2700 |  |  | 20
48 | CCCC(=O)c1cnc2cc(O)ccc2c1Nc1ccccc1C |  | 1200 |  |  | 56
49 | CCCC(=O)c1cnc2ccccc2c1Nc1ccccc1C | 5.45 |  |  |  | 
50 | CCCC(=O)c1cnc2ccc(O)cc2c1Nc1ccc(O)cc1C |  | 71 |  |  | 51
51 | CCCC(=O)c1cnc2c(OCCCN3CCCC3)cccc2c1Nc1ccccc1C |  | 510 |  |  | 31
52 | Cc1cc(F)ccc1Nc1c(C(=O)C(C)C)cnc2c(CO)cccc12 | 3.57 |  | 42 | 59 | 
53 | Cc1ccccc1Nc1c(C(=O)C(C)C)cnc2c(O)cccc12 |  | 1200 |  |  | 48
54 | CCCC(=O)c1cnc2c(OC)cccc2c1Nc1ccc(OC)cc1OC |  | 2100 |  |  | 53
55 | CCCC(=O)c1cnc2c(C)cccc2c1Nc1ccc(OC)cc1C | 4.7 | 1700 |  |  | 
56 | CCCC(=O)c1cnc2c(OCCCC(N)=O)cccc2c1Nc1c(C)cccc1C |  | 2200 |  |  | 72
